In article PMC5013402 (BMJ Open Diabetes Research & Care, 2016):
Like-named read-outs stand apart in the source and are kept apart here. Marks after values point to notes of the source that are not given here.

Key:
[1] = after subcutaneous injection; cited from earlier work
[2] = cited from earlier work; for Terminal clearance half-life from the lung: delivered as Technosphere inhaled insulin
[3] = type: in vivo, human (patients with type 1 or type 2 diabetes); conditions: serum, mean (SD), n=19
Procedure, shortened: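 Patients arrived fasting, with the morning prandial dose withheld; basal insulin or oral agents were taken as usual. Each inhaled their current individualized dose (range 15–90 units), then drank a standardized 540 kcal/67.5 g carbohydrate liquid meal. Serum was sampled at −30, 0, 5, 10, 15, 20, 30, 45, 60, 90, 120, 180 and 240 min. The challenge was repeated ≥15 to ≤45 days after symptom resolution, each patient serving as own control. Descriptive statistics.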

Molecule | Duration of action [1] [h] | Time to maximum concentration [1] [min] | Terminal clearance half-life from the lung [2] [h] | other results
insulin aspart | 3 to 5 | 50 to 120 |  | 
insulin: recombinant human insulin delivered as Technosphere inhaled insulin |  |  | ~1 | 
regular human insulin: regular human insulin given by subcutaneous injection | 5 to 8 | 80 to 120 |  | 
insulin lispro | 3 to 5 | 50 to 120 |  | 
O=C(O)/C=C/C(=O)NCCCC[C@@H]1NC(=O)[C@H](CCCCNC(=O)/C=C/C(=O)O)NC1=O [FDKP, fumaryl diketopiperazine] |  |  | ~1 | Excretion ([2]; after inhalation of Technosphere inhaled insulin): excreted unchanged in the urine; FDKP tmax ([3]; during URTI): 15.8 (26.2)† min; FDKP t½ ([3]; during URTI): 163.2 (35.5)† min; FDKP tmax ([3]; post-URTI): 15.5 (14.8)† min; FDKP t½ ([3]; post-URTI): 174.8 (79.0)† min
